By ED50 is commonly meant the midpoint of the dose-response relation. A high value points to weaker potency. As a reminder, the LD50 is the dose at which mortality reaches 50%. As a reminder, the Kd is the equilibrium constant for the complex coming apart. The low end stands for a tighter complex, the high end for a looser complex.

The text below walks through data of ChEMBL document CHEMBL1122609, “N-allyl analogues of phencyclidine: chemical synthesis and pharmacological properties” (J Med Chem, 1984).

The species named for data set [1] is Mus musculus. As to the kind of experiment: Effective dose for the degree of motor incoordination in untrained mice. It is filed as functional. Summed up:
(§1)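 Male HAP ICR Swiss mice, 25-30 g, pre-screened for passing. Dosing ip in 0.9% NaCl as a solution or fine suspension, 0.01 mL/g, 4-6 doses, six mice per dose, repeated on 2-4 more days. Platform rotated 180° at 5-120 min. Falling, or failing to climb within 60 s, scored.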

The nature of data set [2]: Ratio of half life (protection) to the control was reported at a concentration 8*10e-6 M. The class given is ADME. The gist of the method:
(§2)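 Horse-serum BChE (3 units/mg), Ellman method: 0.025 unit with acetylthiocholine 1.87 × 10^-3 M in 0.1 M phosphate buffer pH 7.4 at 25 °C, absorbance at 412 nm followed over time. Enzyme preincubated 3 min with test compound. DFP 2.5 × 10^-8 M then added. Aliquots assayed for residual activity at various times. Pseudo-first-order constant used to obtain k2 = ln(A0/At)/([I]t).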

For data set [3], the system named is Mus musculus. As to the kind of experiment: Lethal dose (LD50) determined by the Litchfield and Wilcoxon method was reported. The class given is functional. The gist of the method:
(§3)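 Male HAP ICR Swiss mice, 25-35 g, in groups of six, given ip doses. Deaths counted at 24 h after injection. LD50 estimated by Litchfield–Wilcoxon probit analysis, as for ED50.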

For data set [4], the system named is Mus musculus. As to the kind of experiment: Percent failing the test was reported at dose 9.60 umol/kg (experiment 2). It is filed as functional.
A short description of data set [5]: Ratio of failed to the tested was reported at dose 19.0 umol/kg (experiment 2); out of 6. It is filed as functional.
Data set [6] is described as follows: Ratio of half life (protection) to the control was reported at a concentration 0 M. The class given is ADME. Summed up: as §2
Data set [7] in a line: Ratio of failed to the tested was reported at dose 16.0 umol/kg (experiment 1); out of 6. It is filed as functional.
Data set [8] is described as follows: Ratio of half life (protection) to the control was reported at a concentration 4*10e-6 M. The class given is ADME. The gist of the method: as §2
In data set [9] the test system is Mus musculus. As to the kind of experiment: Percent failing the test was reported at dose 13.2 umol/kg (experiment 1). It is filed as functional.
Data set [10] is described as follows: Ratio of half life (protection) to the control was reported at a concentration 4*10e-5 M. It is filed as ADME. The gist of the method: as §2
Data set [11] has as its target Muscarinic acetylcholine receptor. As to the kind of experiment: Dissociation constant towards Muscarinic acetylcholine receptor was determined by using [3H]4NMPB as radioligand. It is filed as protein assay. The gist of the method:
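Competition binding with [3H]-4NMPB in the S1 supernatant of mouse-brain homogenate, with and without test compound at various concentrations. Nonspecific binding determined and subtracted. KD calculated from the difference in binding.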

The species entered for data set [12] is Mus musculus. As to the kind of experiment: Relative potency was determined using mouse platform test of Coughenour et al. It is filed as functional. The gist of the method: as §1
Data set [13] is filed under the species Mus musculus. As to the kind of experiment: Acute toxicity relative to PCP was reported. The class given is organism-based. The conditions noted are these: in vivo.
Data set [14] in a line: Ratio of failed to the tested was reported at dose 26.0 umol/kg (experiment 1); out of 6. It is filed as functional. The gist of the method:
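Male HAP ICR Swiss mice (20-30 g), six per group, pre-screened on the platform test. An N-allyl analogue in 0.9% NaCl was given ip, and PCP ip followed 5 min later. The platform was rotated 180° within 10 s, and mice were scored over 60 s for falling off or reaching the top. Testing was at 5-120 min post-injection. The read-out was the number failing out of the number tested.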

A short description of data set [15]: Ratio of half life (protection) to the control was reported at a concentration 4*10e-7 M. It is filed as ADME. The gist of the method:
as §2

A short description of data set [16]: Ratio of failed to the tested was reported at dose 29.0 umol/kg (experiment 2); out of 6. The class given is functional.
Data set [17] can be described thus: Ratio of half life (protection) to the control was reported at a concentration 9*10e-7 M. It is filed as ADME. The gist of the method:
as §2

A short description of data set [18]: Ratio of failed to the tested was reported at dose 15.2 umol/kg (experiment 2); out of 12. It is filed as functional.
The nature of data set [19]: Ratio of failed to the tested was reported at dose 12.4 umol/kg (experiment 1); out of 12. It is filed as functional.
Data set [20] is filed under the species Mus musculus. As to the kind of experiment: Compound was evaluated for acute toxicity relative to PCP. The class given is organism-based. The conditions noted are these: in vivo.
Data set [21] is described as follows: Ratio of failed to the tested was reported at dose 9.60 umol/kg (experiment 2); out of 6. It is filed as functional.
A short description of data set [22]: Ratio of half life (protection) to the control was reported at a concentration 2*10e-6M. The class given is ADME. Summed up: (§4)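 Horse serum BChE (0.5 unit/mL) was incubated 3 min with the compound, then DFP was added at 2.5 × 10^-8 M, 25 °C. Residual activity was measured in aliquots over time by the Ellman method: acetylthiocholine 1.87 × 10^-3 M, 0.1 M phosphate pH 7.4, absorbance at 412 nm. Inactivation was fitted as pseudo-first-order.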

Data set [23] can be described thus: Ratio of half life (protection) to the control was reported at a concentration 3*10e-6 M. It is filed as ADME. The gist of the method:
as §4

Data set [24] in a line: Ratio of failed to the tested was reported at dose 13.2 umol/kg (experiment 1); out of 6. The class given is functional. The gist of the method: (§5)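 Male HAP ICR Swiss mice (20-30 g) pre-screened on the mouse platform test. PCP was given ip in 0.9% NaCl (0.01 mL/g). The platform was rotated 180° within 10 s, and mice were scored over 60 s for falling off, failing to reach the top, or reaching the top. Testing was at 5-120 min post-injection. The read-out was the number failing out of the number tested.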

In data set [25] the test system is Mus musculus. As to the kind of experiment: Percent failing the test was reported at dose 9.60 umol/kg (experiment 1). The class given is functional.
In data set [26] the test system is Mus musculus. As to the kind of experiment: Compound was evaluated for lethal dose (LD50) by the Litchfield and Wilcoxon method. It is filed as functional. The gist of the method: as §3
Data set [27] in a line: Ratio of failed to the tested was reported at dose 9.60 umol/kg (experiment 2); out of 24. It is filed as functional. The gist of the method:
as §5

Data set [28] is filed under the species Mus musculus. As to the kind of experiment: Compound was evaluated for acute toxicity relative to compound PCP. The class given is organism-based. The conditions noted are these: in vivo.

In the case of `C=CCN(C)C1(c2ccccc2)CCCCC1`, the median effective dose (ED50) in the data set filed under Mus musculus [1] stood at 27.2 µmol/kg. Moreover, the Ratio was 2.21 in data set [2]; 6 in data set [5]; 1 in [6]; 6 in data set [7]; 2.15 in data set [8]; 7.76 in data set [10]. In the data set with Mus musculus [3], this compound yielded a 50% lethal dose (LD50) of 516 µmol/kg. The Activity in the data set on Mus musculus [4] and in the data set with Mus musculus [9] was 100% in each case. In data set [11], this compound yielded a Kd of 15 µM. Moreover, the Relative potency in the data set listed under Mus musculus [12] is recorded as 0.41. Further, the Acute toxicity in the data set listed under Mus musculus [13] is 0.5.

The compound `C=CCN(CC=C)C1(c2ccccc2)CCCCC1` registered a 50% effective dose (ED50) in the data set listed under Mus musculus [1] of 35.6 µmol/kg. Besides, the Ratio is on record as 6 in data set [14]; 1 in data set [6]; 1.18 in data set [15]; 5.89 in data set [8]; 6 in data set [16]; 2.12 in data set [17]. Further, the Activity with Mus musculus [4] and with Mus musculus [9] was 100% in each case. Besides, the Kd in data set [11] came to 25 µM. The Relative potency in the data set listed under Mus musculus [12] was 0.27.

As to `C=CCN(CC)C1(c2ccccc2)CCCCC1`, it took a dose of 22.6 µmol/kg to reach the 50% effect level in the data set filed under Mus musculus [1] (ED50). The Ratio in data set [2] worked out at 1.71; in data set [6] it was 1; in data set [15] it was 1.33; in data set [8], 5.11; in data set [18], 10; in [19], 10. This compound showed an LD50 in the data set with Mus musculus [3] of 441 µmol/kg. Also, the Activity in the data set on Mus musculus [4] and in the data set on Mus musculus [9] was 83% throughout. Further, in [11], the Kd is 14 µM. The same compound showed a Relative potency in the data set filed under Mus musculus [12] of 0.42. For the same compound, the Acute toxicity in the data set listed under Mus musculus [13] was found to be 0.59.

For the compound `C=CCNC1(c2ccccc2)CCCCC1`, the ED50 in the data set listed under Mus musculus [1] came to 20.4 µmol/kg. Besides, the Acute toxicity in the data set listed under Mus musculus [20] is reported as 0.75. Also, the Ratio was determined as 2.35 in data set [2]; 5 in data set [21]; 1.22 in data set [22]; 1 in [6]; 1.71 in data set [23]; 2.61 in data set [8]. The Ratio in data set [24] was determined as 6. The compound further came in with a median lethal dose (LD50) with Mus musculus [3] of 344 µmol/kg. The Activity worked out at 83% in the data set with Mus musculus [25] and 100% in the data set on Mus musculus [9]. In addition, the dissociation constant (Kd) in data set [11] amounted to 70 µM. In the data set listed under Mus musculus [12], this compound had a Relative potency of 0.55.

For the compound `CCNC1(c2ccccc2)CCCCC1` [ETICYCLIDINE], the Ratio is listed as 2.52 in [2], 1 in [6], 0.95 in [15] and 2.6 in [8].

With `c1ccc(C2(N3CCCCC3)CCCCC2)cc1` [PHENCYCLIDINE], the ED50 in the data set filed under Mus musculus [1] worked out at 9.6 µmol/kg. Besides, the Ratio in [2] is 1.73; in data set [27], 11; in [6], 1; in data set [15], 1.26; in data set [8], 4.48; in data set [24], 2. The LD50 in the data set on Mus musculus [26] came out at 258 µmol/kg. The results for the Activity in the data set with Mus musculus [4] and in the data set with Mus musculus [9] were 45.8% and 33.3%, respectively. In [11], this compound returned a Kd of 9.1 µM. In the data set listed under Mus musculus [28], this compound gave an Acute toxicity of 1. The same compound showed a Relative potency in the data set listed under Mus musculus [12] of 1.
